The values below come from paper PMC6281781 (Structure (London, England : 1993), 2018).

In assay [1] the target is chicken PACSIN3 SH3 domain (chicken). Briefly: NMR titration.
The target in assay [2] is chicken PACSIN1 SH3 domain (chicken). Briefly: NMR titration.
The next assay concerns PACSIN3 SH3 domain. Description: NMR 1H,15N-HSQC chemical shift titration with PACSIN3 SH3 domain. In kind it is binding, chicken. The settings on record: for affinity for PACSIN3 SH3 domain relative to wildtype (in words): mutations in the TRPV4-PRR, interaction not fully abolished, Fig. S6, Table S1. An outline of the steps: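 Chicken PACSIN3 SH3 domain (N-terminal His6) was 15N-labelled in E. coli minimal medium and purified by NiNTA then Superdex75 SEC. It was held at 250 μM in 10 mM Tris pH7, 100 mM NaCl and titrated from concentrated stocks with peptide (wildtype, AAWAA, P128A or P128A/P129L) and/or lipid, with the second ligand added sequentially. HSQC shifts were fitted for KD.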

The Kd is the constant that tells how readily two partners part at equilibrium. Low readings indicate tighter binding, high ones weaker binding. On to “chicken TRPV4 PIP2 binding domain plus proline rich region peptide (PBD-PRR, residues 105-134) (from UniProt A0A1D5PXA5 105-134)”, for which the Kd in assay [1] came to 74.2 µM.

As to “chicken TRPV4 proline rich region peptide (PRR, residues 121-134), native sequence (from UniProt A0A1D5PXA5 121-134)”, the values for the Kd in assay [2] and in assay [1] were 51.6 µM and 68.6 µM, respectively.

As to `CCCCCCCC(=O)OC[C@H](COP(=O)(O)O[C@@H]1[C@H](O)[C@H](O)[C@@H](OP(=O)(O)O)[C@H](OP(=O)(O)O)[C@H]1O)OC(=O)CCCCCCC` [PIP2, diC8-PI(4,5)P2, reference compound], the “interaction with PACSIN3 SH3 domain (in words)” value in the assay with PACSIN3 SH3 domain (PIP2 added to isolated 15N-PACSIN3 SH3, no chemical shift changes in 1H,15N-HSQC) is recorded as “does not interact”.

As for “P128A: TRPV4 N-terminal peptide with single P128A mutation in the PRR (ENKRWRRRVVEKPVAGTKGPAPNAPPILKV; left off: His6-SUMO, N-terminal, cleaved)”, the “affinity for PACSIN3 SH3 domain relative to wildtype (in words)” value in the assay with PACSIN3 SH3 domain was “weakened”.

For “P128A/P129L: TRPV4 N-terminal peptide with double mutation P128A/P129L in the PRR (ENKRWRRRVVEKPVAGTKGPAPNALPILKV; left off: His6-SUMO, N-terminal, cleaved)”, in the assay with PACSIN3 SH3 domain, the “affinity for PACSIN3 SH3 domain relative to wildtype (in words)” value is given as “weakened”.
